We go through 6 compounds from ChEMBL document CHEMBL2412990, “Synthesis and pharmacological evaluation of new N-phenylpiperazine derivatives designed as homologues of the antipsychotic lead compound LASSBio-579” (Eur J Med Chem, 2013).

As usually defined, the inhibition is how much of the control response was suppressed. By Ki is commonly meant a measure of affinity in units of concentration, obtained from inhibition or displacement. Higher therefore signals weaker binding.

Data set [1] has as its target Muscarinic acetylcholine receptor (Rattus norvegicus) (UniProt P08482+P08483+P08485+P08911+P10980). Description: Displacement of [3H]-QNB from muscarinic receptor in rat brain cortical membranes at 30 uM after 60 mins by liquid scintillation counting. The data set is classed as cell membranes. Conditions: Membrane. In short, it runs like this: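 Cortical membranes, 150 µg protein, with 0.1 nM [3H]-QNB in 50 mM Tris-HCl pH 7.4 at room temperature for 60 min. Non-specific binding was defined with atropine sulfate. Samples were diluted with cold 5 mM Tris-HCl, vacuum-filtered on glass fibre filters and counted by liquid scintillation.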
For orientation: In a radioligand displacement assay an active substance lowers the binding of a labelled ligand.

Data set [2] has as its target T1, Adrenergic receptor alpha-2 (Rattus norvegicus, UniProt P22086+P19328+P22909).
T1 sequence (P22086 whole entry): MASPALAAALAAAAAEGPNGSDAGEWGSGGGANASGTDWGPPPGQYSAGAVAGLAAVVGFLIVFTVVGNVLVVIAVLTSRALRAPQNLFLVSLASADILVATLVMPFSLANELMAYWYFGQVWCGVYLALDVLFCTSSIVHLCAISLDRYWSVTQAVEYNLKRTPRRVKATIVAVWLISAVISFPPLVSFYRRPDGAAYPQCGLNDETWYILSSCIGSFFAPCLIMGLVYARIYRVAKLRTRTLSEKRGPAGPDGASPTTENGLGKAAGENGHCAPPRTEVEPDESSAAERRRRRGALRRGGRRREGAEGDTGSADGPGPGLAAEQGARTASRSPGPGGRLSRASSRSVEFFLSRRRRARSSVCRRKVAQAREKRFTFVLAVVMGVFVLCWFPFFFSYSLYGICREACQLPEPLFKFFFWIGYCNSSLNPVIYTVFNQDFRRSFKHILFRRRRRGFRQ
T1 sequence (P19328 whole entry): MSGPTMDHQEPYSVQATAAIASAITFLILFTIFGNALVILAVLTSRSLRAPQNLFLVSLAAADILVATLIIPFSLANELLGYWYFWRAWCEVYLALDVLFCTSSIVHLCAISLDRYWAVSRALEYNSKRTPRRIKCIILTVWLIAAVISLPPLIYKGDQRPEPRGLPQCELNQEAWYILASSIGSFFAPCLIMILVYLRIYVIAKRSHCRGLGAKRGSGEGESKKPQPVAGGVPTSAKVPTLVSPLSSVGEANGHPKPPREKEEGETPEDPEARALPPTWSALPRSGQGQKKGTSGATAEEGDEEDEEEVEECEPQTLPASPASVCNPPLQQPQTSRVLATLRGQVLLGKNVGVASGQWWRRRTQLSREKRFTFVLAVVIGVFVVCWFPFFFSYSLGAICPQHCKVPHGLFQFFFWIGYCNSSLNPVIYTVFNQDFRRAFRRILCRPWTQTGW
T1 sequence (P22909 whole entry): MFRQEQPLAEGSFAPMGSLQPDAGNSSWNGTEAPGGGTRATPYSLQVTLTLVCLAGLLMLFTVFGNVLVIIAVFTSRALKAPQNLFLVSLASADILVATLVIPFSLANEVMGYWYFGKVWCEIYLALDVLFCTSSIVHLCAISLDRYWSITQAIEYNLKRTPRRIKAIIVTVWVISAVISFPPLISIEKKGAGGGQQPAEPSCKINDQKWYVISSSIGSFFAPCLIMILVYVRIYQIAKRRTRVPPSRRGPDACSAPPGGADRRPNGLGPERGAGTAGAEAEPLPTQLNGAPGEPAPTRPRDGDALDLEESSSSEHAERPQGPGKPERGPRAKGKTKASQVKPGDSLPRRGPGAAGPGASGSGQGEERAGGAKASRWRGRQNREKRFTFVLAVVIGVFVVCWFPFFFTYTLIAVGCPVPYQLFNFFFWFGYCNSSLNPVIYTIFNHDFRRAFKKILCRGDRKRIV
Kind of data set: Displacement of [3H]-RX821002 from alpha2 adrenoreceptor in rat brain cortical membranes after 45 mins by liquid scintillation counting. Type of data set: cell membranes, Membrane.

In data set [3] the test system is Mus musculus. Description: Antipsychotic activity in CF1 mouse assessed as prevention of apomorphine-induced climbing behaviour at 0.1 to 10 mg/kg, ip administered 30 mins prior apomorphine challenge measured 5 to 30 mins post challenge. The data set is classed as functional, organism-based. In a few lines: (§1)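 Adult male mice, 25–35 g, dosed i.p. at 10 ml/kg, then placed in wire-bar cages for 30 min. Apomorphine 4 mg/kg s.c. followed. Climbing was scored 0–4 for 1 min at 5, 10, 15, 20, 25 and 30 min; the climbing index is the sum of scores. n = 7–9. Analysed by one-way ANOVA with Newman-Keuls post hoc test.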

Data set [4] concerns the target Dopamine D2 receptor and Serotonin 2a receptor (D2 and 5HT2a) (Rattus norvegicus) (UniProt P61169+P14842). Kind of data set: Selectivity ratio of Ki for dopamine D2 receptor in rat brain striatal membranes to Ki for 5HT2A receptor in rat brain cortical membranes. The settings on record: Membrane. Type of data set: cell membranes.
For data set [5], the system named is Mus musculus. Kind of data set: Toxicity in CF1 mouse assessed as reduction in locomotor activity measuring number of crossings at 10 mg/kg, ip administered 30 mins prior ketamine challenge measured for 20 mins post challenge. Conditions: in vivo. The data set is classed as organism-based. Also on record: dose 10 mg/kg, route intraperitoneal.
Data set [6] has as its system Mus musculus. Kind of data set: Antipsychotic activity in ip dosed CF1 mouse assessed as prevention of apomorphine-induced climbing behaviour compound administered 30 mins prior apomorphine challenge measured 5 to 30 mins post challenge. Type of data set: functional, organism-based. In short, it runs like this: as §1
The target in data set [7] is 5-hydroxytryptamine receptor 2A (Rattus norvegicus) (UniProt P14842). Kind of data set: Antagonist activity at 5HT2A receptor in rat brain cortical membranes assessed as inhibition of [3H]-ketanserin binding to receptor after 15 mins by competition assay in absence of GTP. The data set is classed as cell membranes. In a few lines: (§2)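 Rat cortical membranes, 150 µg protein, with 1 nM [3H]-ketanserin and 100 nM prazosin in 50 mM Tris-HCl pH 7.4, 37 °C, 15 min. Non-specific binding was defined with ketanserin. For the GTP shift, paired competition curves were run without and with guanylyl nucleotide (0.1 mM Gpp(NH)p or 1 mM GTP).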
Sequence of 5-hydroxytryptamine receptor 2A (Rattus norvegicus) (P14842 whole entry): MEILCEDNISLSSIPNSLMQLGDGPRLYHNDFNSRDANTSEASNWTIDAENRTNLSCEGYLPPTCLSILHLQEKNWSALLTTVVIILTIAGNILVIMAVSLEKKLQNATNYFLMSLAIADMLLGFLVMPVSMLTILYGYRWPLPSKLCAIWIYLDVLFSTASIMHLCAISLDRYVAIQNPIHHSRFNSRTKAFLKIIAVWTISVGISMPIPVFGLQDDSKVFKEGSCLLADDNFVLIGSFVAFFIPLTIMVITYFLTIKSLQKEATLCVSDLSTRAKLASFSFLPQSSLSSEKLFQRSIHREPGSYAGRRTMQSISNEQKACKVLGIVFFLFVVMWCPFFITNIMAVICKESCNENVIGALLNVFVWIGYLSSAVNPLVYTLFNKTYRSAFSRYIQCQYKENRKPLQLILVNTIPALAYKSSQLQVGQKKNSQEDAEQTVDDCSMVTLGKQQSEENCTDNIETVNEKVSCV

Data set [8] relates to Mus musculus. Description: Antipsychotic activity in ip dosed CF1 mouse assessed as prevention of ketamine-induced hyperlocomotion compound administered 30 mins prior ketamine challenge measured for 20 mins post challenge. Type of data set: functional, organism-based. In a few lines:
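Mice were pretreated (reference drug orally after 2 h fast; test compound i.p.) and placed in the arena centre. Ketamine 10 mg/kg s.c. was given 30 min later. A blinded observer counted total square crossings over 20 min in a dimly lit room. n = 7–8. Analysed by one-way ANOVA with Newman-Keuls post hoc test.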

The test system of data set [9] is Alpha-2 adrenergic receptor (Rattus norvegicus). Kind of data set: Antagonist activity at alpha2 adrenoreceptor in rat brain cortical membranes assessed as inhibition of [3H]-RX821002 binding to receptor after 45 mins by competition assay in absence of GTP.
In data set [10] the target is 5-hydroxytryptamine receptor 2A (Rattus norvegicus) (UniProt P14842). Description: Antagonist activity at 5HT2A receptor in rat brain cortical membranes assessed as inhibition of [3H]-ketanserin binding to receptor after 15 mins by competition assay in presence of GTP. The data set is classed as cell membranes. In short, it runs like this:
as §2

The source made the active and inactive calls. No cut-off for these calls is given here.

Sequence of Dopamine D2 receptor and Serotonin 2a receptor (D2 and 5HT2a) (Rattus norvegicus) (P14842 whole entry, looked up): as the sequence (P14842 whole entry) above
Sequence of Dopamine D2 receptor and Serotonin 2a receptor (D2 and 5HT2a) (Rattus norvegicus) (P61169 whole entry, looked up): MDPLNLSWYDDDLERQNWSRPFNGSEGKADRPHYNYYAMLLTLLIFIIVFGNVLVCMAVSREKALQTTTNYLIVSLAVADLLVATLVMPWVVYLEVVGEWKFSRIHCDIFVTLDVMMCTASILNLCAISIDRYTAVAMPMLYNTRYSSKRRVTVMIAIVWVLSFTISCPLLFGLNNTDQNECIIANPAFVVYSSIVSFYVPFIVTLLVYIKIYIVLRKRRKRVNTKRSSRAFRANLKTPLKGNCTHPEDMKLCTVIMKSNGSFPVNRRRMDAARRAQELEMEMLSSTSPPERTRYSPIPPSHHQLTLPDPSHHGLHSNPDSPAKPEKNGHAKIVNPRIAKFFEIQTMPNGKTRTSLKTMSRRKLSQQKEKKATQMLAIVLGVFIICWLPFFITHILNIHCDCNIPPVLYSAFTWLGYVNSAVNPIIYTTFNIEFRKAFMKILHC

Turning to `Clc1ccc(-n2cc(COCCN3CCN(c4ccccc4)CC3)cn2)cc1`, in [1], the inhibition was found to be 11%. The Ki in data set [2] was 2.1 µM.

As to `Clc1ccc(-n2cc(CN3CCN(c4ccccc4)CC3)cn2)cc1`, in the data set on Mus musculus [3], the result was Active. The Ratio Ki in data set [4] amounted to 0.056. The same compound gave an inhibition in [1] of 22%. The inhibition constant (Ki) in data set [2] came out at 2.5 µM.

In the case of `Clc1ccc(-n2cc(CCCCN3CCN(c4ccccc4)CC3)cn2)cc1`, in data set [4], the Ratio Ki was 0.4. Besides, the figures for the Activity result in the data set on Mus musculus [5], in the data set on Mus musculus [6] and in the data set on Mus musculus [8] were “Toxic”, “Dose-dependent effect” and “Dose-dependent effect”, respectively. For the same compound, the inhibition result in data set [7], in data set [9] and in [10] was “Active” in each case. In [1], the inhibition came out at 2%. Besides, in data set [2], the Ki worked out at 0.61 µM.

In [1], `Clc1ccc(-n2cc(CCCCCN3CCN(c4ccccc4)CC3)cn2)cc1` returned an inhibition of 26%. Also, the Ki in [2] worked out at 1.4 µM.

In data set [1], `Clc1ccc(-n2cc(CCCN3CCN(c4ccccc4)CC3)cn2)cc1` had an inhibition of 39%. This compound yielded a Ki in [2] of 1.6 µM.

On to `Clc1ccc(-n2cc(COCCCN3CCN(c4ccccc4)CC3)cn2)cc1`, for which the inhibition in data set [1] is 28%. The same compound showed a Ki in [2] of 2.8 µM.
